Here are results for five compounds from PMC5546011 (Journal of medicinal chemistry, 2017).

“Also recorded” adds a separate entry of the source. Like-named read-outs stand apart in the source and are kept apart here.

As a reminder, the EC50 is the concentration that produces a half-maximal response. Higher therefore signals lower potency in that assay.

Series [1] has as its target T1, human κ-opioid receptor (Homo sapiens, UniProt P41145). The note with it: result in words; cited from earlier work.
Series [2] concerns mice. The experiment in a line: Intradermal formalin assay. In kind it is in vivo.
Series [3] deals with mice. The experiment in a line: Warm-water tail-withdrawal assay. The format is in vivo. To be noted: 50°C warm-water tail withdrawal, 2 mg/kg i.p.
In series [4] the target is T1, human κ-opioid receptor. The experiment in a line: Inhibition of forskolin-induced cAMP accumulation, KOR. In kind it is cell-based. The note with it: result in words. (In general: Changes in cAMP serve as a functional read-out for many G protein-coupled receptors.)
For series [5], the target named is human μ-opioid receptor (Homo sapiens, UniProt P35372). The series is described as follows: Inhibition of forskolin-induced cAMP accumulation, MOR. In kind it is cell-based. The method in brief: (§1)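 CHO-K1 HitHunter cells stably expressing human δ- or μ-opioid receptor, kept in F-12 with 10% FBS, 1% penicillin/streptomycin/L-glutamine and 800 μg/mL Geneticin at 37 °C, 5% CO2. cAMP accumulation was normalised to vehicle and forskolin-only controls.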
Sequence of human μ-opioid receptor (P35372 whole entry): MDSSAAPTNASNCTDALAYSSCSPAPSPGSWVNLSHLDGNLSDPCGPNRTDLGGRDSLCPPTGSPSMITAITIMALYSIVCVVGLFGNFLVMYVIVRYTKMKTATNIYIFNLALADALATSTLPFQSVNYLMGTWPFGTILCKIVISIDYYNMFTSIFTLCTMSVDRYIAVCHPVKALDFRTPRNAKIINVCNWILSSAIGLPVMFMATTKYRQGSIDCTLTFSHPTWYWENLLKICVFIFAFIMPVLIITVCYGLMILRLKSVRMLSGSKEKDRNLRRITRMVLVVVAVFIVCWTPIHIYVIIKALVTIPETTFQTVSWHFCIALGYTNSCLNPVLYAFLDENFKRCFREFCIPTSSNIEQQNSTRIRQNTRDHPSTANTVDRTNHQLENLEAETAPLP

A short description of series [6]: Rat liver microsomal stability. To be noted: rat liver microsomes 0.25 mg/mL, 10 μM compound, no NADPH, 37°C; result in words. (Liver microsomes are vesicles of endoplasmic reticulum, rich in cytochrome P450 enzymes.)
Series [7] has as its target human δ-opioid receptor (Homo sapiens, UniProt P41143). The experiment in a line: Inhibition of forskolin-induced cAMP accumulation, DOR. The format is cell-based. The method in brief:
as §1

Setting [8] is: 2% intradermal formalin, mice, i.p., vs vehicle/formalin controls.
Setting [9] is: 2% intradermal formalin, mice, i.p., result in words.
The mark [10] stands for this setting: 2% intradermal formalin, mice, vs vehicle/formalin controls, result in words.

T1 sequence (P41145 whole entry): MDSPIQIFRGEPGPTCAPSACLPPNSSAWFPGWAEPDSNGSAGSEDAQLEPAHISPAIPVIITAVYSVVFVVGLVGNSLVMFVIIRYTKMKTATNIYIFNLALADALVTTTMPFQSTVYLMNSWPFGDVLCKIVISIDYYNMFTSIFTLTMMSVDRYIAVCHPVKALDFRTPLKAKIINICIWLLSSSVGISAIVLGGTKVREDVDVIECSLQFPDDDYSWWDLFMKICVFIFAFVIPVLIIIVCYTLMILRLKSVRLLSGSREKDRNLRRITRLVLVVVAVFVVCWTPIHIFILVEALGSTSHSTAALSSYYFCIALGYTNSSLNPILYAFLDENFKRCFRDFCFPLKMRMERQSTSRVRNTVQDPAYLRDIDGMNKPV
Sequence of human δ-opioid receptor (P41143 whole entry): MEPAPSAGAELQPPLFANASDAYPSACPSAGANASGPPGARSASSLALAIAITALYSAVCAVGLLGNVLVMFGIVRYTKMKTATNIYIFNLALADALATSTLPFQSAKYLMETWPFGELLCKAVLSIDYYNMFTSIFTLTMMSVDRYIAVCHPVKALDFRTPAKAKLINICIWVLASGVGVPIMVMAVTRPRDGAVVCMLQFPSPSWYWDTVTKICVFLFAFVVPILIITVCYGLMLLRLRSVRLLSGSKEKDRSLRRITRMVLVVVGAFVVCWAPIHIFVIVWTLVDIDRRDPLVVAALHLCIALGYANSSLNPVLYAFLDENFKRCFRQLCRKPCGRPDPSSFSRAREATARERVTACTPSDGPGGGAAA

As to `COC(=O)[C@@H]1C=C(OC(=O)c2ccccc2)C(=O)[C@H]2[C@@]1(C)CC[C@H]1C(=O)O[C@H](c3ccoc3)C[C@]21C` [Kurkinorin], in series [1], the KOR activity entry is given as “no KOR activity”.
As to `COC(=O)[C@@H]1C[C@H](OC(C)=O)C(=O)[C@H]2[C@@]1(C)CC[C@H]1C(=O)O[C@H](c3ccoc3)C[C@]21C` [compound 9, salvinorin A, reference compound], the “time of significant reduction of phase two pain” value in series [2] (setting [8]) was in the range of 20 to 50 min. In series [2] (setting [9]), the “AUC of phase one (0-15 min) pain” value was “significant reduction” and the “AUC of phase two (15-60 min) pain” value was “significant reduction”. In series [2] (setting [10]), the “footpad edema at 60 min” value is given as “significant reduction in edema”. The “time of significant analgesic effect compared to vehicle (%MPE time course)” value in series [3] fell in the range of 5 to 30 min.
As to `COC(=O)[C@@H]1CCC(=O)[C@H]2[C@@]1(C)CC[C@H]1C(=O)O[C@H](c3ccoc3)C[C@]21C` [compound 11, Methyl (2S,4aR,6aR,7R,10aS,10bR)-2-(furan-3-yl)-6a,10b-dimethyl-4,10-dioxododecahydro-2H-benzo[f]isochromene-7-carboxylate], the KOR activity result in series [4] is “complete loss of KOR activity; also recorded: completely inactive”.
`COC(=O)[C@@H]1C[C@]2(CCC(=O)O2)C(=O)[C@H]2[C@@]1(C)CC[C@H]1C(=O)O[C@H](c3ccoc3)C[C@]21C` [compound 14, Methyl (2S,4aR,6aR,7R,9R,10aS,10bR)-2-(furan-3-yl)-6a,10b-dimethyl-4,5′,10-trioxododecahydro-2H,3′H,4H-spiro[benzo[f]isochromene-9,2′-furan]-7-carboxylate]: in series [5], the EC50 was greater than 10 µM. Moreover, in series [2] (setting [8]), the “time of significant attenuation of phase one pain” value turned out to be 10 min and the “time of significant reduction of phase two pain” value fell in the range of 20 to 45 min. For the same compound, in series [2] (setting [9]), the “AUC of phase one (0-15 min) pain” value was “not significantly different from vehicle” and the “AUC of phase two (15-60 min) pain” value is reported as “reduced phase two pain”. Further, the “footpad edema at 60 min” value in series [2] (setting [10]) is on record as “significant reduction in edema”. In addition, the “effect on formalin pain behavior after pre-treatment with nor-BNI” value in series [2] (KOR antagonist nor-BNI 10 mg/kg s.c. 24 hours prior, result in words) was “prevented”. Besides, the “percent remaining at 150 minutes, absence of NADPH” value in series [6] was “less metabolized than 9”. Further, the EC50 in series [7] is greater than 10 µM. The “time of significant analgesic effect compared to vehicle (%MPE time course)” value in series [3] lay in the range of 10 to 30 min.
For `COc1ccc2c(c1)[C@]13CCCC[C@@H]1[C@H](C2)N(C)CC3` [dextromethorphan, dextromethorphan hydrobomide, reference compound], the “percent remaining at 150 minutes, absence of NADPH” value in series [6] is “not metabolized”.
